Test results from ChEMBL document CHEMBL3739417, “Synthesis and biological evaluation of novel 4,5-disubstituted 2H-1,2,3-triazoles as cis-constrained analogues of combretastatin A-4” (2015).

Experiments:
Type in all cases: functional
[1] = test system: NCI-H23; assay: Growth inhibition of human NCI-H23 cells after 48 hrs by sulforhodamine B assay; details: NCI-H23, 48 h
Procedure, shortened: (§1)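 NCI-60 panel screen by SRB assay (Rubinstein method). Percentage growth taken from optical density of SRB colour, read before and 48 hrs after exposure to compound or vehicle control. All analogues first screened at 10^-5 M. Analogues giving 60% growth inhibition at that level in at least eight lines then went to a five-concentration dose-response study.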

[2] = test system: MDA-MB-231; assay: Growth inhibition of human MDA-MB-231 cells after 48 hrs by sulforhodamine B assay; details: MDA-MB-231, 48 h; procedure, shortened: as §1
[3] = Growth inhibition of human PC3 cells after 48 hrs by sulforhodamine B assay; details: PC-3, 48 h; procedure, shortened: as §1
[4] = Growth inhibition of human NCI-ADR-RES cells after 48 hrs by sulforhodamine B assay; procedure, shortened: as §1
[5] = test system: MCF7; assay: Growth inhibition of human MCF7 cells after 48 hrs by sulforhodamine B assay; details: MCF7, 48 h; procedure, shortened: as §1
[6] = Growth inhibition of human SF268 cells after 48 hrs by sulforhodamine B assay; details: SF-268, 48 h; procedure, shortened: as §1
[7] = Growth inhibition of human SNB75 cells after 48 hrs by sulforhodamine B assay; details: SNB-75, 48 h; procedure, shortened: as §1
[8] = Growth inhibition of human HOP92 cells after 48 hrs by sulforhodamine B assay; details: HOP-92, 48 h; procedure, shortened: as §1
[9] = Growth inhibition of human LOXIMVI cells after 48 hrs by sulforhodamine B assay; details: LOX IMVI; procedure, shortened: as §1
[10] = Growth inhibition of human HOP62 cells after 48 hrs by sulforhodamine B assay; details: HOP-62, 48 h; procedure, shortened: as §1
[11] = Growth inhibition of human HCT116 cells after 48 hrs by sulforhodamine B assay; details: HCT-116, 48 h; procedure, shortened: as §1
[12] = Growth inhibition of human OVCAR3 cells after 48 hrs by sulforhodamine B assay; details: OVCAR-3, 48 h
Procedure, shortened: (§2)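 NCI-60 sulforhodamine B screen. Compounds were first tested at a single dose of 10⁻⁵ M; hits, defined as ≥60% growth inhibition in at least eight lines, went on to a five-concentration dose–response. SRB optical density was read before and 48 h after exposure to compound or vehicle. Percentage growth was calculated from OD.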

[13] = Growth inhibition of human HCT15 cells after 48 hrs by sulforhodamine B assay; details: HCT-15, 48 h; procedure, shortened: as §1
[14] = test system: U-251; assay: Growth inhibition of human U251 cells after 48 hrs by sulforhodamine B assay; details: U-251, 48 h; procedure, shortened: as §1
[15] = Growth inhibition of human IGROV1 cells after 48 hrs by sulforhodamine B assay; details: IGROV-1, 48 h; procedure, shortened: as §1
[16] = test system: A498; assay: Growth inhibition of human A498 cells after 48 hrs by sulforhodamine B assay; details: A498, 48 h; procedure, shortened: as §2
[17] = test system: HT-29; assay: Growth inhibition of human HT-29 cells after 48 hrs by sulforhodamine B assay; details: HT-29, 48 h; procedure, shortened: as §1
[18] = Growth inhibition of human RPMI8226 cells after 48 hrs by sulforhodamine B assay; details: RPMI-8226, 48 h; procedure, shortened: as §1
[19] = test system: ACHN; assay: Growth inhibition of human ACHN cells after 48 hrs by sulforhodamine B assay; procedure, shortened: as §1
[20] = test system: KM12; assay: Growth inhibition of human KM12 cells after 48 hrs by sulforhodamine B assay; details: KM12, 48 h; procedure, shortened: as §1
[21] = Growth inhibition of human HCC2998 cells after 48 hrs by sulforhodamine B assay; details: HCC 2998, 48 h; procedure, shortened: as §1
[22] = test system: SK-MEL-2; assay: Growth inhibition of human SK-MEL-2 cells after 48 hrs by sulforhodamine B assay; details: SK-MEL-2, 48 h; procedure, shortened: as §1
[23] = Growth inhibition of human HL-60(TB) cells after 48 hrs by sulforhodamine B assay; details: HL-60, 48 h; procedure, shortened: as §1
[24] = Growth inhibition of human SW620 cells after 48 hrs by sulforhodamine B assay; details: SW-620, 48 h; procedure, shortened: as §1
[25] = test system: A549; assay: Growth inhibition of human A549/ATCC cells after 48 hrs by sulforhodamine B assay; details: A549, 48 h; procedure, shortened: as §1
[26] = Growth inhibition of human SF295 cells after 48 hrs by sulforhodamine B assay; details: SF-295, 48 h; procedure, shortened: as §1
[27] = test system: K562; assay: Growth inhibition of human K562 cells after 48 hrs by sulforhodamine B assay; details: K562, 48 h; procedure, shortened: as §1
[28] = test system: SR; assay: Growth inhibition of human SR cells after 48 hrs by sulforhodamine B assay; procedure, shortened: as §1
[29] = test system: CAKI-1; assay: Growth inhibition of human CAKI-1 cells after 48 hrs by sulforhodamine B assay; details: CAKI-1, 48 h; procedure, shortened: as §1
[30] = Growth inhibition of human COLO205 cells after 48 hrs by sulforhodamine B assay; details: COLO 205, 48 h; procedure, shortened: as §1
[31] = Growth inhibition of human UO31 cells after 48 hrs by sulforhodamine B assay; details: UO-31, 48 h; procedure, shortened: as §1
[32] = test system: MDA-MB-435; assay: Growth inhibition of human MDA-MB-435 cells after 48 hrs by sulforhodamine B assay; details: MDA-MB-435, 48 h; procedure, shortened: as §2
[33] = Growth inhibition of human MOLT4 cells after 48 hrs by sulforhodamine B assay; details: MOLT-4, 48 h; procedure, shortened: as §1
[34] = test system: 786-0; assay: Growth inhibition of human 786-0 cells after 48 hrs by sulforhodamine B assay; details: 786-0, 48 h; procedure, shortened: as §1
[35] = test system: NCI-H460; assay: Growth inhibition of human NCI-H460 cells after 48 hrs by sulforhodamine B assay; details: NCI-H460, 48 h; procedure, shortened: as §1
[36] = test system: MDA-MB-468; assay: Growth inhibition of human MDA-MB-468 cells after 48 hrs by sulforhodamine B assay; details: MDA-MB-468, 48 h; procedure, shortened: as §1
[37] = test system: CCRF-CEM; assay: Growth inhibition of human CCRF-CEM cells after 48 hrs by sulforhodamine B assay; procedure, shortened: as §1
[38] = read-out: LD50 (the source's name)

SMILES: COc1ccc(-c2n[nH]nc2-c2cc(OC)cc(OC)c2)cc1
- GI50 [1]: 38 nM
- LC50 (concentration giving 50% cell kill) ([1]; read-out: LD50): > 100 µM
- GI50 [2]: 46 nM
- CC50 [2, 38]: > 100 µM
- GI50 [3]: 42 nM
- CC50 [3, 38]: > 100 µM
- GI50 [4]: < 10 nM
- CC50 [4, 38]: > 100 µM
- GI50 [5]: 25 nM
- CC50 [5, 38]: > 100 µM
- GI50 [6]: 177 nM
- CC50 [6, 38]: > 100 µM
- GI50 [7]: 14 nM
- CC50 [7, 38]: > 100 µM
- GI50 [8]: < 10 nM
- CC50 [8, 38]: > 100 µM
- GI50 [9]: 76 nM
- CC50 [9, 38]: > 100 µM
- GI50 [10]: 25 nM
- LC50 (concentration killing 50% of cells) ([10]; read-out: LD50): > 100 µM
- GI50 [11]: < 10 nM
- CC50 [11, 38]: > 100 µM
- GI50 [12]: 24 nM
- LC50 (concentration giving 50% net cell kill) ([12]; read-out: LD50): > 100 µM
- GI50 [13]: < 10 nM
- CC50 [13, 38]: > 100 µM
- GI50 [14]: 38 nM
- CC50 [14, 38]: > 100 µM
- GI50 [15]: 51 nM
- CC50 [15, 38]: > 100 µM
- GI50 [16]: < 10 nM
- LC50 (50% net cell kill) ([16]; read-out: LD50): > 100 µM
- GI50 [17]: 48 nM
- LC50 (concentration killing 50% of cells) ([17]; read-out: LD50): > 100 µM
- GI50 [18]: 37 nM
- CC50 [18, 38]: > 100 µM
- GI50 [19]: 145 nM
- CC50 [19, 38]: > 100 µM
- GI50 [20]: 30 nM
- LC50 (concentration killing 50% of cells) ([20]; read-out: LD50): > 100 µM
- GI50 [21]: 46 nM
- CC50 [21, 38]: > 100 µM
- GI50 [22]: 56 nM
- CC50 [22, 38]: > 100 µM
- GI50 [23]: 23 nM
- CC50 [23, 38]: > 100 µM
- GI50 [24]: 30 nM
- LD50 (concentration killing 50% of cells) [24]: > 100 µM
- GI50 [25]: 37 nM
- CC50 [25, 38]: > 100 µM
- GI50 [26]: 11 nM
- CC50 [26, 38]: > 100 µM
- GI50 [27]: < 10 nM
- CC50 [27, 38]: > 100 µM
- GI50 [28]: < 10 nM
- LC50 (concentration giving 50% net cell kill) ([28]; read-out: LD50): > 100 µM
- GI50 [29]: 50 nM
- CC50 [29, 38]: > 100 µM
- GI50 [30]: 149 nM
- CC50 [30, 38]: > 100 µM
- GI50 [31]: 20 nM
- LC50 (concentration killing 50% of cells) ([31]; read-out: LD50): > 100 µM
- GI50 [32]: < 10 nM
- TGI [32]: 10 nM
- LC50 (concentration killing 50% of cells) ([32]; read-out: LD50): > 100 µM
- GI50 [33]: 48 nM
- CC50 [33, 38]: > 100 µM
- GI50 [34]: 15 nM
- LC50 (concentration killing 50% of cells) ([34]; read-out: LD50): > 100 µM
- GI50 [35]: 34 nM
- CC50 [35, 38]: > 100 µM
- GI50 [36]: 23 nM
- CC50 [36, 38]: > 100 µM
- GI50 [37]: 32 nM
- LC50 (concentration killing 50% of cells) ([37]; read-out: LD50): > 100 µM
